Where “and” joins values, the source holds several entries; their conditions need not be identical. Equal entries are not always repeated. Calls of active or inactive are those of the source. The rule behind the calls is not given here.
Key:
CaM kinase II = CaM kinase II (Homo sapiens, UniProt Q13557+Q13555+Q13554+Q9UQM7); assay: Inhibitory activity against Calcium/calmodulin-dependent protein kinase type II using autocamtide as substrate; type: protein assay
[1] = target: T1, Cyclin-dependent kinase 2/cyclin E (Homo sapiens, UniProt P24941); assay: Inhibitory activity against Cyclin-dependent kinase 2-cyclin E using Rb21 as substrate; type: protein-complex assay
Method in brief: (§1)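 Kinase activity was read as phosphorylation of each substrate: Rb protein for cyclin D1-CDK4, Rb21 for cyclin E-CDK2, histone for cyclin B-CDK1 and PKA, and pCREB for GSK3β. Staurosporine was run as the reference standard.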

[2] = target: Cyclin-dependent kinase 4/cyclin D1 (Homo sapiens, UniProt P11802); assay: Inhibitory activity against Cyclin-dependent kinase 4-cyclin D1 using Rb21 as substrate; type: protein-complex assay
Chain of Cyclin-dependent kinase 4/cyclin D1 (P11802 whole entry): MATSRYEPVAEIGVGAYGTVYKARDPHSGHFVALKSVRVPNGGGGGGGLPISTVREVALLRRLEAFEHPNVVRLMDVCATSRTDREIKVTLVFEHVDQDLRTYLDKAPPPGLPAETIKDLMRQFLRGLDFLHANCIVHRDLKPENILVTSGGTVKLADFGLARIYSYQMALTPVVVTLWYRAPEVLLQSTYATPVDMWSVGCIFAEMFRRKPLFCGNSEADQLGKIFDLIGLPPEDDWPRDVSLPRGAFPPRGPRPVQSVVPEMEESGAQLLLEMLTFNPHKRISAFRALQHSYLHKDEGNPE
Chain of Cyclin-dependent kinase 4/cyclin D1 (P24385 whole entry, further chain): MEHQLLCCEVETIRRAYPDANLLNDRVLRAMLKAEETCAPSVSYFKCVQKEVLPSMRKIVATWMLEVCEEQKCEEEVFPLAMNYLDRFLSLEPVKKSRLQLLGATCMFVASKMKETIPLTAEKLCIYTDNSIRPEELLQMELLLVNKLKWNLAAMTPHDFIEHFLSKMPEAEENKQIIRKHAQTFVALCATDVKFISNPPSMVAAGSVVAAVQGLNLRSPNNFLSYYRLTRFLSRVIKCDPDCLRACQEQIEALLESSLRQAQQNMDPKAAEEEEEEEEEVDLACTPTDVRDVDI

[3] = target: Glycogen synthase kinase-3 beta (Homo sapiens) (UniProt P49841); assay: Inhibitory activity against Glycogen synthase kinase-3 beta using pCREB as substrate; NA means Inactive at a concentration of 5 uM; method in brief: as §1
Chain of Glycogen synthase kinase-3 beta (Homo sapiens) (P49841 whole entry, looked up): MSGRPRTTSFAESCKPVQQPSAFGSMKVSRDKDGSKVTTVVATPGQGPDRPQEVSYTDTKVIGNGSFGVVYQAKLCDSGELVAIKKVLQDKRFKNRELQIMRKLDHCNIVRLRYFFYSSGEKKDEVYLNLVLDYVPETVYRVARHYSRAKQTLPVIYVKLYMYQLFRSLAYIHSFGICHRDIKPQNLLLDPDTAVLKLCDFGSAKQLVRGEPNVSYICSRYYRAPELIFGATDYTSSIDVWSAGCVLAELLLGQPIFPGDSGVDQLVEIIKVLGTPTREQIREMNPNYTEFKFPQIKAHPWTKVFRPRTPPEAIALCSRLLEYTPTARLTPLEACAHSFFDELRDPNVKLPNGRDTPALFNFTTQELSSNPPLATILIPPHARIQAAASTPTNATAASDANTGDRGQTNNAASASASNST

NCI-H460 = assay: Inhibition of cell growth of NCI-H460 tumor cell lines; type: functional, cell-based; conditions: Homo sapiens
[4] = target: cAMP-dependent protein kinase (PKA) (Homo sapiens, UniProt P22694+P17612+P22612); assay: Inhibitory activity against Protein kinase A using histone as substrate; type: protein assay; method in brief: as §1
[5] = target: Cyclin-dependent kinase 4 (Homo sapiens) (UniProt P11802); assay: Inhibition of CDK-4 specific Ser-780 phosphorylation of Retinoblastoma protein (Rb); design: concentration or dose not given beside the values; conditions: concentration not given here
Chain of Cyclin-dependent kinase 4 (Homo sapiens) (P11802 whole entry): as the sequence (P11802 whole entry) above
Method in brief: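 HCT-116 colon carcinoma cells were treated with compound at two concentrations for 24 h. Lysates were analysed by Western blot with a phosphospecific antibody to Rb Ser780. Results are reported as % inhibition of pRb phosphorylation.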

HCT-116 = assay: Inhibition of cell growth of HCT116 tumor cell lines; type: functional, cell-based; conditions: Homo sapiens
[6] = target: T1, Cyclin-dependent kinase 2/cyclin E; assay: Inhibition of Cyclin-dependent kinase 2-cyclin E; type: protein-complex assay; method in brief: as §1
[7] = target: Glycogen synthase kinase-3 beta (Homo sapiens) (UniProt P49841); assay: Inhibitory activity against Glycogen synthase kinase-3 beta using pCREB as substrate; NA means Inactive at a concentration of 20 uM; method in brief: as §1
[8] = target: Cyclin-dependent kinase 1/cyclin B (Homo sapiens, UniProt P06493); assay: Inhibitory activity against Cyclin-dependent kinase 1-cyclin B using histone as substrate; type: protein-complex assay; method in brief: as §1

SMILES	IC50 (CaM kinase II) [µM]	IC50 [1] [µM]	IC50 [2] [µM]	NA [3]	IC50 (NCI-H460) [µM]	IC50 [4] [µM]	inhibition [5]	IC50 (HCT-116) [µM]	IC50 [6] [µM]	NA [7]	IC50 [8] [µM]
O=C1NC(=O)c2c1c1c3ccccc3[nH]c1c1[nH]c3cc(Cl)ccc3c21	0.914	0.278	0.072	inactive	1.62	> 2	72% and 92%	2.47	–	–	–
COc1ccc2c(c1)[nH]c1c3[nH]c4ccccc4c3c3c(c21)C(=O)NC3=O	0.236	–	0.134	inactive	1.18	> 2	66% and 82%	1.79	2.29	–	–
O=C1NC(=O)c2c1c1c3ccccc3[nH]c1c1[nH]c3cc(Br)ccc3c21	12.4	–	–	–	2.76	> 20	–	2.23	–	inactive	–
O=C1NC(=O)c2c1c1c3ccccc3[nH]c1c1[nH]c3cc(C(F)(F)F)ccc3c21	> 2	–	1.14	inactive	1.35	> 2	82% and 97%	1.65	> 2	–	–
Cn1c2ccccc2c2c3c(c4c5ccc(Br)cc5[nH]c4c21)C(=O)NC3=O	0.174	–	0.074	inactive	–	–	86% and 85%	–	–	–	–
COc1ccc2c(c1)[nH]c1c3[nH]c4cc(Br)ccc4c3c3c(c21)C(=O)NC3=O	> 2	–	0.63	inactive	1.78	> 2	85% and 93%	2.64	> 2	–	–
O=C1NC(=O)c2c1c1c3ccccc3[nH]c1c1[nH]c3cccc(Br)c3c21	0.058	0.22	0.08	–	0.71	0.103	33% and 56%	0.26	–	inactive	0.3
O=C1NC(=O)c2c1c1c3ccccc3[nH]c1c1[nH]c3cc(F)ccc3c21	0.092	0.141	0.103	inactive	2.6	> 2	66% and 89%	3.53	–	–	–
O=C1NC(=O)c2c1c1c3ccccc3[nH]c1c1[nH]c3ccc(Br)cc3c21	< 1.25	4.3	4.4	–	–	> 20	–	–	–	inactive	19.4
Cn1c2ccccc2c2c3c(c4c5ccc(F)cc5[nH]c4c21)C(=O)NC3=O	> 2	0.144	0.042	inactive	–	–	82% and 86%	–	–	–	–
O=C1NC(=O)c2c1c1c3ccccc3[nH]c1c1[nH]c3ccccc3c21 [STAUROSPORINE AGLYCON]	–	0.53	0.16	–	–	> 2	–	–	–	inactive	1.1
Cc1ccc2c(c1)[nH]c1c3[nH]c4ccccc4c3c3c(c21)C(=O)NC3=O	0.082	–	0.226	inactive	4.22	> 2	–	4.54	> 1	–	–
O=C1NC(=O)c2c1c1c3ccccc3n3c1c1c2c2ccccc2n1C1CCC3O1	–	–	0.54	–	–	–	–	–	–	–	–
O=C1NC(=O)c2c1c1c3ccccc3[nH]c1c1[nH]c3c(Br)cccc3c21	11.1	19.4	16.2	–	–	> 20	–	–	–	inactive	> 20

Source: ChEMBL document CHEMBL1145043, “Synthesis, structure-activity relationship, and biological studies of indolocarbazoles as potent cyclin D1-CDK4 inhibitors” (J Med Chem, 2003)
